The results in this text go back to the RNAGym collection of RNA variant scans (doi:10.1038/s41586-018-0170-7).

The chains are these.
B1: tRNA (parent)
chain: GUUCCGUUGGCGUAAUGGUAACGCGUCUCCCUCCUAAGGAGAAGACUGCGGGUUCGAGUCCCGUACGGAACG

In the data set the parent is B1. The data set can be described thus: yeast fitness, log relative to wild type (ln ratio); higher = fitter; tRNA-Arg(CCU), competitive growth, 37 C, 1 M NaCl. An outline of the steps: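 Fitness is the natural log of each genotype's generations divided by the wild type's. Generations were derived as OD-scaled log2 output/input frequency from 125 bp paired-end Illumina counts, weighting replicates by inverse variance. Pools of the tRNA-Arg(CCU) variant library, on a HIS3 centromeric plasmid in BY4742 lacking the chromosomal gene, grew ~6.5 generations (~26.5 h) in SC-HIS 1M NaCl at 37 °C after 4 generations in SC-HIS at 30 °C.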
For U2G G6U C27U C66U A70U, the “yeast fitness (ln)” value is -0.342.

For the variant U2G G6U C27U C66U A70G, the “yeast fitness (ln)” value is -0.207.

As to U2G G6U C27U A43C C46U C66A A70U C71U, the “yeast fitness (ln)” value was -0.629.

For the variant U2G G6U C27U A43C A69G, the “yeast fitness (ln)” value is -0.268.

As for U2G G6U C27U A43C C66A A70U C71U, the “yeast fitness (ln)” value is -0.445.

Turning to G6A A43C C66U A70G C71U, the “yeast fitness (ln)” value is -0.26.

Consider G6A A43C C46U C66U A69G, for which the “yeast fitness (ln)” value was -0.0394.

As to U2G G6U C27U A43C A69G A70G C71U, the “yeast fitness (ln)” value is -0.35.

With U2G G6U C27U A43C, the “yeast fitness (ln)” value was -0.107.

For U2G G6U C27U C46U A70U C71U, the “yeast fitness (ln)” value is -0.171.

With U2G G6U C27U C66A A70U C71U, the “yeast fitness (ln)” value is -0.275.

U2G G6U C66U C71U: the “yeast fitness (ln)” value is -0.203.

Regarding U2G G6U C27U A43C C46U A69G A70U, the “yeast fitness (ln)” value was -0.147.

As to U2G G6U C27U A43C C46U A69G A70G, the “yeast fitness (ln)” value is -0.242.

Turning to U2G G6U C66A C71U, the “yeast fitness (ln)” value is -0.108.

Regarding U2G G6U A43C C46U A70U C71U, the “yeast fitness (ln)” value was -0.168.

For U2G G6U C46U C66A A69G A70G, the “yeast fitness (ln)” value was -0.13.

U2G G6U C46U C66A A69G A70U: the “yeast fitness (ln)” value stood at 0.00778.

Take U2G G6U C27U C46U C66A A70G C71U: the “yeast fitness (ln)” value is -0.168.

For G6A A43C C46U C66U A69G A70U, the “yeast fitness (ln)” value is -0.159.

With G6A A43C C46U C66U A69G A70G, the “yeast fitness (ln)” value was -0.233.

Take G6A A43C C46U C66A C71U: the “yeast fitness (ln)” value was -0.229.

For the variant U2G G6U C46U A69G C71U, the “yeast fitness (ln)” value is -0.129.

U2G G6U C27U A43C C46U C66U C71U: the “yeast fitness (ln)” value was -0.356.

Turning to U2G G6U C27U C66A A69G A70U C71U, the “yeast fitness (ln)” value is -0.369.

With U2G G6U A69G A70G C71U, the “yeast fitness (ln)” value is -0.235.

As to U2G G6U C27U A43C C46U A69G, the “yeast fitness (ln)” value was -0.199.

In the case of U2G G6U C27U A43C C46U C66A A69G A70U C71U, the “yeast fitness (ln)” value is -0.386.

G6A C27U A43C A69G C71U: the “yeast fitness (ln)” value is -0.353.

For U2G G6U C27U A43C A70U C71U, the “yeast fitness (ln)” value was -0.324.

As to U2G G6U C27U C46U C66A A69G A70U C71U, the “yeast fitness (ln)” value is -0.314.

For the variant U2G G6U C27U C46U C66U A70G, the “yeast fitness (ln)” value was -0.176.

Regarding U2G G6U C27U C46U C66U A70U, the “yeast fitness (ln)” value is -0.106.

Consider U2G G6U C46U C66A A69G A70G C71U, for which the “yeast fitness (ln)” value was -0.164.

U2G G6U C27U C46U C71U: the “yeast fitness (ln)” value is -0.199.

Take U2G G6U A43C C46U C66A A69G C71U: the “yeast fitness (ln)” value was -0.462.

Take G6A A43C C46U A69G C71U: the “yeast fitness (ln)” value is -0.171.

For the variant U2G G6U A43C C46U C66A A70U, the “yeast fitness (ln)” value was -0.00113.

For the variant U2G G6U A43C C46U C66A A70G, the “yeast fitness (ln)” value was -0.251.

Turning to U2G G6U C46U C66A A70U, the “yeast fitness (ln)” value was 0.00118.

As to U2G G6U C46U C66A A70G, the “yeast fitness (ln)” value was -0.0357.

For the variant U2G G6U C27U A43C C46U C66U A70U C71U, the “yeast fitness (ln)” value was -0.378.

On to U2G G6U A43C C46U C66U A69G C71U, for which the “yeast fitness (ln)” value is -0.487.

Consider U2G G6U C66A A70G, for which the “yeast fitness (ln)” value is -0.0514.

Take U2G G6U C66A A70U: the “yeast fitness (ln)” value amounted to 0.00254.

Turning to U2G G6U C27U A43C C46U C66A A69G A70G, the “yeast fitness (ln)” value was -0.187.

U2G G6U C27U A43C C46U C66A A69G A70U: the “yeast fitness (ln)” value was -0.357.

In the case of U2G G6U C66U A70G C71U, the “yeast fitness (ln)” value was -0.151.

For U2G G6U A43C C46U C66A A70G C71U, the “yeast fitness (ln)” value was -0.174.

Consider U2G G6U C66A A69G A70U C71U, for which the “yeast fitness (ln)” value is -0.726.

As for U2G G6U A69G C71U, the “yeast fitness (ln)” value is -0.17.

Consider U2G G6U C27U A43C C46U A70U C71U, for which the “yeast fitness (ln)” value is -0.228.

For U2G G6U C27U C66A A69G A70G C71U, the “yeast fitness (ln)” value is -0.25.

On to U2G G6U C27U C66A A70G C71U, for which the “yeast fitness (ln)” value is -0.239.

With G6A A69G A70U, the “yeast fitness (ln)” value is -0.082.

Regarding G6A A69G A70G, the “yeast fitness (ln)” value was -0.0849.

In the case of U2G G6U C46U C66U C71U, the “yeast fitness (ln)” value is -0.2.

Regarding U2G G6U C27U A43C C46U C66A A69G C71U, the “yeast fitness (ln)” value was -0.352.

Take G6A A70U C71U: the “yeast fitness (ln)” value was -0.14.

Take U2G G6U C27U A43C C66A A69G A70G C71U: the “yeast fitness (ln)” value was -0.371.

As to U2G G6U C27U C46U C66A A69G A70G C71U, the “yeast fitness (ln)” value is -0.25.

As to U2G G6U A43C C46U C66U A70G C71U, the “yeast fitness (ln)” value is -0.241.

As to U2G G6U C27U C66U A69G C71U, the “yeast fitness (ln)” value is -0.427.

G6A A43C C46U C66U A69G A70G C71U: the “yeast fitness (ln)” value is -0.24.

In the case of G6A A43C C46U C66U A69G A70U C71U, the “yeast fitness (ln)” value is -0.233.

On to U2G G6U A43C C66U A70G C71U, for which the “yeast fitness (ln)” value is -0.397.

Take G6A A69G A70G C71U: the “yeast fitness (ln)” value is -0.263.

For the variant U2G G6U C27U A43C C46U C71U, the “yeast fitness (ln)” value was -0.197.

With U2G G6U A43C C66A A70G C71U, the “yeast fitness (ln)” value is -0.265.

U2G G6U C27U A43C C46U C66U A69G A70G: the “yeast fitness (ln)” value is -0.318.

As for U2G G6U C27U A43C C46U C66U A69G A70U, the “yeast fitness (ln)” value is -0.374.

Consider U2G G6U C27U C46U C66U A70G C71U, for which the “yeast fitness (ln)” value was -0.261.

For the variant U2G G6U C66U A69G A70U C71U, the “yeast fitness (ln)” value was -0.421.

As to U2G G6U C66U A69G A70U, the “yeast fitness (ln)” value is -0.409.

U2G G6U C66U A69G A70G: the “yeast fitness (ln)” value was -0.251.

As to U2G G6U C46U A69G A70G C71U, the “yeast fitness (ln)” value is -0.217.

On to U2G G6U A43C C66A C71U, for which the “yeast fitness (ln)” value is -0.324.

In the case of U2G G6U C27U A43C C46U C66U A70U, the “yeast fitness (ln)” value was -0.227.

As for U2G G6U C27U A43C C46U C66U A70G, the “yeast fitness (ln)” value was -0.311.

With U2G G6U C27U A43C C71U, the “yeast fitness (ln)” value was -0.304.

Regarding G6A A43C C46U C66A A69G A70U, the “yeast fitness (ln)” value was -0.317.

Turning to U2G G6U A43C C46U A70U, the “yeast fitness (ln)” value was -0.337.

Turning to U2G G6U A43C C46U A70G, the “yeast fitness (ln)” value was -0.138.
